Data set [1] in a line: melting temperature; fluorescence melt of hairpins on a sequencing array, two-state fit, raised by 9.35 °C to match UV melts. Conditions: sodium 0.088 M. In a few lines: (§1)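 Cy3 signals were normalised both to pre-quench Cy3 and to control constructs. They came from library hairpins carrying annealed Cy3 and quencher oligos on a sequenced MiSeq flow cell, imaged in 50 mM Na-HEPES pH 8.0, 25 mM NaCl, in 2.5 °C steps up to 60 °C. Bootstrapped two-state fits gave melting temperature and folding enthalpy, and four replicates were combined by inverse variance. Fitted temperatures were then raised by 9.35 °C to match UV melts.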

Data set [2] can be described thus: folding enthalpy; higher = less favourable; fluorescence melt of hairpins on a sequencing array, two-state fit. Conditions: sodium 0.088 M. The procedure, abridged: as §1

As for GCTACTACGAAAGTAAGC (((..(((....)))))), the Tm in data set [1] worked out at 29.5 °C. Further, the folding enthalpy in data set [2] was -57 kJ/mol.

With GCGAGTCGAAAGACCGC (((.(((....)))))), the Tm in data set [1] is 66.8 °C. For the same sequence, the folding enthalpy in data set [2] is -147 kJ/mol.

Regarding GCTGAAGGAAACCTCAGC (((((.(....).))))), the Tm in data set [1] was found to be 47 °C. Further, in data set [2], the folding enthalpy is -156 kJ/mol.

As for GCCTCCGAAAGGATTGGC ((((((....)))..))), in data set [1], the Tm was determined as 47.4 °C. Moreover, the folding enthalpy in data set [2] was -82.6 kJ/mol.

In the case of GTGACCGAAAGGTTTCAC ((((((....)))..))), the Tm in data set [1] was found to be 34.8 °C. Besides, in data set [2], the folding enthalpy was -54.9 kJ/mol.

Take GACCGTGGAAACGTGGTC ((((..(....)..)))): in data set [1], the Tm amounted to 45.5 °C. For the same sequence, in data set [2], the folding enthalpy is -98.7 kJ/mol.

For GCGGGCGAAAGCCATCGC ((((((....)))..))), the Tm in data set [1] was 52.8 °C. Also, in data set [2], the folding enthalpy was -88.2 kJ/mol.

GGCTAGACGAAAGTCGCC (((..(((....)))))): the Tm in data set [1] came to 53.4 °C. Also, the folding enthalpy in data set [2] is -106 kJ/mol.

As for GGCCAGGGAAACCTGACC ((.((((....)))).)), in data set [1], the Tm was determined as 48.3 °C. Besides, the folding enthalpy in data set [2] was -144 kJ/mol.

Take GCAGTAGGAAACTGCTGC ((((.((....)).)))): the Tm in data set [1] is 57 °C. In data set [2], the folding enthalpy was -130 kJ/mol.

Regarding GCGAGGCGTCGC ((((....)))), the Tm in data set [1] is 56.6 °C. Besides, the folding enthalpy in data set [2] was -61.7 kJ/mol.

Consider GGCTGCGAAAGCAAAGCC ((((((....)))..))), for which the Tm in data set [1] was determined as 61.3 °C. In addition, the folding enthalpy in data set [2] is -103 kJ/mol.

In the case of CTCCAGAAATGGAG (((((....))))), in data set [1], the Tm was determined as 44.9 °C. Besides, the folding enthalpy in data set [2] is -79.3 kJ/mol.

As for GTGTTACGAAAGTATCAC (((.(((....))).))), the Tm in data set [1] came to 46.8 °C. For the same sequence, the folding enthalpy in data set [2] was -129 kJ/mol.

As for GATCGCAATAGCGATC ((((((....)))))), the Tm in data set [1] came to 68.4 °C. The folding enthalpy in data set [2] is -109 kJ/mol.

Turning to GGGGAACCGAAAGGTCCC (((..(((....)))))), in data set [1], the Tm was 55.6 °C. The folding enthalpy in data set [2] was -72.3 kJ/mol.

Regarding GCCTATGGAAACATAGGC (((((((....))))))), the Tm in data set [1] is 66 °C. The folding enthalpy in data set [2] is -142 kJ/mol.

Turning to GCCAAGCGAAAGCATAGC ((.(.((....)).).)), the Tm in data set [1] turned out to be 30.7 °C. In addition, in data set [2], the folding enthalpy was -54.1 kJ/mol.

Turning to GATGTGGGAAACTGCATC ((((..(....)..)))), the Tm in data set [1] was 36.1 °C. For the same sequence, in data set [2], the folding enthalpy was -114 kJ/mol.

Consider GGTAACGAAAGTTCTACC ((((((....)))..))), for which the Tm in data set [1] is 28.2 °C. Moreover, the folding enthalpy in data set [2] is -58.2 kJ/mol.

As for GATCATGGTTATGATC ((((((....)))))), the Tm in data set [1] is 48.3 °C. The folding enthalpy in data set [2] is -170 kJ/mol.

Turning to GTGTCCGAAAGGAACCAC ((((((....)))..))), the Tm in data set [1] came to 35.3 °C. In addition, in data set [2], the folding enthalpy was -52.6 kJ/mol.

For the sequence GATCGGGCGCCGATC ((((((...)))))), the Tm in data set [1] was 55 °C. The folding enthalpy in data set [2] was -194 kJ/mol.

In the case of GTAGCGCCGAAAGGCTAC (((..(((....)))))), the Tm in data set [1] amounted to 36.3 °C. Besides, the folding enthalpy in data set [2] is -52 kJ/mol.

As to GTTATTCGAAAGAAAAAC (((.(((....))).))), the Tm in data set [1] is 29.9 °C. In addition, the folding enthalpy in data set [2] is -82 kJ/mol.

Consider GTCAATGAAAATTGAC ((((((....)))))), for which the Tm in data set [1] is 50.8 °C. The folding enthalpy in data set [2] is -132 kJ/mol.

GATCCTCTCCAGGATC ((((((....)))))): the Tm in data set [1] came to 50.8 °C. Besides, the folding enthalpy in data set [2] was -152 kJ/mol.

Take GGTTAAGGAAACTTGACC (((.(((....))).))): the Tm in data set [1] was 40.3 °C. The folding enthalpy in data set [2] is -126 kJ/mol.

Turning to GCCTGTGGAAACATAGGC ((((.((....)).)))), the Tm in data set [1] stood at 52.4 °C. For the same sequence, the folding enthalpy in data set [2] was -177 kJ/mol.

For GGGAGTGGAAACGCTCTC (.(((.(....).))).), in data set [1], the Tm stood at 39.7 °C. The folding enthalpy in data set [2] is -74.5 kJ/mol.

With GGATAAGGAAACTTGTCC (((.(((....))).))), the Tm in data set [1] worked out at 39.2 °C. Moreover, the folding enthalpy in data set [2] was -124 kJ/mol.

With GAAGGCGAAAGCCTGTTC ((((((....)))..))), the Tm in data set [1] worked out at 47.9 °C. Further, in data set [2], the folding enthalpy was -41.5 kJ/mol.

Take CCAGTGAAAACTGG (((((....))))): the Tm in data set [1] came to 50.8 °C. For the same sequence, the folding enthalpy in data set [2] was -82.6 kJ/mol.

For the sequence GAACACCGAAAGGTTTC (((.(((....)))))), the Tm in data set [1] was 37.4 °C. In addition, in data set [2], the folding enthalpy was -85.7 kJ/mol.

In the case of GTATGGTCGAAAGACTAC (((..(((....)))))), in data set [1], the Tm is 27.9 °C. The folding enthalpy in data set [2] is -64.7 kJ/mol.

As for GGACGCGGAAACGCGTTC (.(((((....))))).), the Tm in data set [1] worked out at 62.2 °C. Moreover, the folding enthalpy in data set [2] was -69.5 kJ/mol.

As to GTCCACTCGAAAGAGGAC (((..(((....)))))), the Tm in data set [1] was found to be 37.4 °C. Further, the folding enthalpy in data set [2] was -96.1 kJ/mol.
